Laboratory results published in ChEMBL document CHEMBL5724801, “EUbOPEN Chemogenomics Library - Multiplex” (2024).
Several values for one entry are separate records, joined by “and”; a condition that tells them apart may be missing. Equal entries are not always repeated.

Tested on: U2OS
Experiment: Multiplex assay against U2OS
Assay type: toxicity, cell-based
Details: human
How it was run: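 Four dyes were applied at seeding to live cells: Hoechst33342, BioTracker Green Microtubule Cytoskeleton Dye, MitoTracker Red and Annexin V Alexa Fluor 680. Imaging after compound addition used a CQ1 microscope at 37°C and 5% CO2. CellPathfinder machine-learning gating then sorted cells into Hoechst high-intensity objects or normal cells, normal cells into healthy, pyknosed or fragmented nuclei, and pyknosed cells into mitotic or apoptotic, with tubulin, mitochondrial-mass and membrane-permeability phenotypes given as per cents of healthy-nucleus cells.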

[1] = 12 h, 1 µM, compound concentration 1 uM
[2] = 12 h, 10 µM, compound concentration 10 uM
[3] = 24 h, 1 µM, compound concentration 1 uM
[4] = 24 h, 10 µM, compound concentration 10 uM
[5] = 48 h, 1 µM, compound concentration 1 uM
[6] = 48 h, 10 µM, compound concentration 10 uM

O=C(Nc1cc(-c2ccccc2)nn1-c1ccccc1F)c1ccc([N+](=O)[O-])cc1 was tested, and the “Population Apoptotic (%)” value [1] was 86% and 91%, the “Population Fragmented Nuclei (%)” value [1] was 25% and 14% and the “Population Healthy Nuclei (%)” value [1] was 66% and 78%. For the same compound, the “Population Hoechst High Intensity Objects (%)” value [1] was 4% and 1%, the “Population Membrane Permeable-Phenotype (%)” value [1] was 10% and 9% and the “Population Mitochondria Different-Phenotype (%)” value [1] was 4%. The “Population Mitotic Cells (%)” value [1] was 13% and 8%, the “Population Normal (%)” value [1] was 95% and 98% and the “Population Pyknosed Nuclei (%)” value [1] was 8% and 6%. For the same compound, the “Population Tubulin-Different-Phenotype (%)” value [1] was 4% and 9%, the “Total Cell Count” value [1] was 293 and 182 and the “Population Apoptotic (%)” value [2] was 66% and 94%. The “Population Fragmented Nuclei (%)” value [2] was 30% and 12%, the “Population Healthy Nuclei (%)” value [2] was 60% and 73% and the “Population Hoechst High Intensity Objects (%)” value [2] was 3% and 0%. The “Population Membrane Permeable-Phenotype (%)” value [2] was 11%, the “Population Mitochondria Different-Phenotype (%)” value [2] was 5% and 8% and the “Population Normal (%)” value [2] was 96% and 100%. The “Population Pyknosed Nuclei (%)” value [2] was 9% and 13%, the “Population Tubulin-Different-Phenotype (%)” value [2] was 7% and 6% and the “Total Cell Count” value [2] was 293 and 134. For the same compound, the “Population Apoptotic (%)” value [3] was 91% and 100%, the “Population Fragmented Nuclei (%)” value [3] was 24% and 15% and the “Population Healthy Nuclei (%)” value [3] was 68% and 76%. The “Population Hoechst High Intensity Objects (%)” value [3] was 3% and 1%, the “Population Membrane Permeable-Phenotype (%)” value [3] was 6% and 9% and the “Population Mitochondria Different-Phenotype (%)” value [3] was 4% and 5%. For the same compound, the “Population Mitotic Cells (%)” value [3] was 8% and 0%, the “Population Normal (%)” value [3] was 96% and 98% and the “Population Pyknosed Nuclei (%)” value [3] was 7% and 8%. The “Population Tubulin-Different-Phenotype (%)” value [3] was 5% and 6%, the “Total Cell Count” value [3] was 342 and 226 and the “Population Apoptotic (%)” value [4] was 91% and 100%. For the same compound, the “Population Fragmented Nuclei (%)” value [4] was 25% and 14%, the “Population Healthy Nuclei (%)” value [4] was 64% and 76% and the “Population Hoechst High Intensity Objects (%)” value [4] was 1% and 0%. For the same compound, the “Population Membrane Permeable-Phenotype (%)” value [4] was 7% and 11%, the “Population Mitochondria Different-Phenotype (%)” value [4] was 3% and 8% and the “Population Mitotic Cells (%)” value [4] was 8% and 0%. The “Population Normal (%)” value [4] was 98% and 99%, the “Population Pyknosed Nuclei (%)” value [4] was 9% and the “Population Tubulin-Different-Phenotype (%)” value [4] was 5% and 8%. For the same compound, the “Total Cell Count” value [4] was 353 and 164, the “Population Apoptotic (%)” value [5] was 89% and 90% and the “Population Fragmented Nuclei (%)” value [5] was 17% and 12%. The “Population Healthy Nuclei (%)” value [5] was 73% and 79%, the “Population Hoechst High Intensity Objects (%)” value [5] was 2% and 1% and the “Population Membrane Permeable-Phenotype (%)” value [5] was 9% and 6%. The “Population Mitochondria Different-Phenotype (%)” value [5] was 5% and 4%, the “Population Mitotic Cells (%)” value [5] was 10% and the “Population Normal (%)” value [5] was 97% and 98%. The “Population Pyknosed Nuclei (%)” value [5] was 8%, the “Population Tubulin-Different-Phenotype (%)” value [5] was 5% and the “Total Cell Count” value [5] was 475 and 371. The “Population Apoptotic (%)” value [6] was 81% and 89%, the “Population Fragmented Nuclei (%)” value [6] was 20% and 10% and the “Population Healthy Nuclei (%)” value [6] was 67% and 76%. For the same compound, the “Population Hoechst High Intensity Objects (%)” value [6] was 2%, the “Population Membrane Permeable-Phenotype (%)” value [6] was 8% and 11% and the “Population Mitochondria Different-Phenotype (%)” value [6] was 4% and 8%. The “Population Mitotic Cells (%)” value [6] was 18% and 10%, the “Population Normal (%)” value [6] was 97% and the “Population Pyknosed Nuclei (%)” value [6] was 12% and 13%. The “Population Tubulin-Different-Phenotype (%)” value [6] was 6% and 8% and the “Total Cell Count” value [6] was 445 and 226.
CN1CCN(c2cc(-c3ccccc3)nc(N)n2)CC1 was tested, and the “Population Apoptotic (%)” value [1] was 80% and 62%, the “Population Fragmented Nuclei (%)” value [1] was 32% and 17% and the “Population Healthy Nuclei (%)” value [1] was 61% and 76%. The “Population Hoechst High Intensity Objects (%)” value [1] was 2% and 1%, the “Population Membrane Permeable-Phenotype (%)” value [1] was 5% and 7% and the “Population Mitochondria Different-Phenotype (%)” value [1] was 2% and 5%. The “Population Mitotic Cells (%)” value [1] was 20% and 37%, the “Population Normal (%)” value [1] was 97% and 98% and the “Population Pyknosed Nuclei (%)” value [1] was 6% and 5%. The “Population Tubulin-Different-Phenotype (%)” value [1] was 2% and 11%, the “Total Cell Count” value [1] was 235 and 141 and the “Population Apoptotic (%)” value [2] was 86% and 73%. For the same compound, the “Population Healthy Nuclei (%)” value [2] was 63% and 80%, the “Population Hoechst High Intensity Objects (%)” value [2] was 0% and 1% and the “Population Membrane Permeable-Phenotype (%)” value [2] was 5% and 10%. For the same compound, the “Population Mitochondria Different-Phenotype (%)” value [2] was 3%, the “Population Mitotic Cells (%)” value [2] was 13% and 26% and the “Population Normal (%)” value [2] was 99% and 98%. For the same compound, the “Population Pyknosed Nuclei (%)” value [2] was 6% and 10%, the “Population Tubulin-Different-Phenotype (%)” value [2] was 3% and 7% and the “Total Cell Count” value [2] was 252 and 139. The “Population Apoptotic (%)” value [3] was 86% and 80%, the “Population Fragmented Nuclei (%)” value [3] was 25% and 21% and the “Population Healthy Nuclei (%)” value [3] was 65% and 73%. The “Population Hoechst High Intensity Objects (%)” value [3] was 1%, the “Population Membrane Permeable-Phenotype (%)” value [3] was 7% and 6% and the “Population Mitochondria Different-Phenotype (%)” value [3] was 1%. The “Population Mitotic Cells (%)” value [3] was 13% and 20%, the “Population Normal (%)” value [3] was 98% and the “Population Pyknosed Nuclei (%)” value [3] was 8% and 5%. For the same compound, the “Population Tubulin-Different-Phenotype (%)” value [3] was 4% and 9%, the “Total Cell Count” value [3] was 278 and 177 and the “Population Apoptotic (%)” value [4] was 100% and 81%. For the same compound, the “Population Fragmented Nuclei (%)” value [4] was 23% and 12%, the “Population Healthy Nuclei (%)” value [4] was 69% and 80% and the “Population Hoechst High Intensity Objects (%)” value [4] was 1% and 2%. For the same compound, the “Population Membrane Permeable-Phenotype (%)” value [4] was 9% and 4%, the “Population Mitochondria Different-Phenotype (%)” value [4] was 3% and 4% and the “Population Mitotic Cells (%)” value [4] was 0% and 18%. The “Population Normal (%)” value [4] was 98% and 97%, the “Population Pyknosed Nuclei (%)” value [4] was 6% and the “Population Tubulin-Different-Phenotype (%)” value [4] was 7% and 2%. The “Total Cell Count” value [4] was 287 and 166, the “Population Apoptotic (%)” value [5] was 83% and 69% and the “Population Fragmented Nuclei (%)” value [5] was 21% and 19%. The “Population Healthy Nuclei (%)” value [5] was 69% and 75%, the “Population Hoechst High Intensity Objects (%)” value [5] was 2% and 3% and the “Population Membrane Permeable-Phenotype (%)” value [5] was 5%. For the same compound, the “Population Mitochondria Different-Phenotype (%)” value [5] was 1% and 2%, the “Population Mitotic Cells (%)” value [5] was 16% and 30% and the “Population Normal (%)” value [5] was 97% and 96%. The “Population Pyknosed Nuclei (%)” value [5] was 9% and 5%, the “Population Tubulin-Different-Phenotype (%)” value [5] was 2% and 7% and the “Total Cell Count” value [5] was 409 and 267. The “Population Apoptotic (%)” value [6] was 100% and 88%, the “Population Fragmented Nuclei (%)” value [6] was 19% and 11% and the “Population Healthy Nuclei (%)” value [6] was 71% and 78%. For the same compound, the “Population Hoechst High Intensity Objects (%)” value [6] was 1%, the “Population Membrane Permeable-Phenotype (%)” value [6] was 5% and 2% and the “Population Mitochondria Different-Phenotype (%)” value [6] was 3%. For the same compound, the “Population Mitotic Cells (%)” value [6] was 0% and 12%, the “Population Normal (%)” value [6] was 98% and the “Population Pyknosed Nuclei (%)” value [6] was 8% and 10%. The “Population Tubulin-Different-Phenotype (%)” value [6] was 6% and 1% and the “Total Cell Count” value [6] was 420 and 254.
